Assay results published in ChEMBL document CHEMBL4680065, “Pharmacophore-based screening of diamidine small molecule inhibitors for protein arginine methyltransferases” (RSC Med Chem, 2021).

Columns and labels:
[1] = test system: K562; experiment: Antiproliferative activity against human K562 cells assessed as inhibition of cell growth measured after 72 hrs by CellTiter-Glo assay; type: functional, cell-based; conditions: K562, 72 h
Procedure, shortened: (§1)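 Cells were cultured with the test agent, serially diluted, for 72 h. The control received the same amount of DMSO. Cell viability was then measured, and IC50 values were taken from sensitivity curves.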

[2] = target: PRMT5/MEP50 complex (Homo sapiens, UniProt O14744); experiment: Inhibition of PRMT5/MEP50 (unknown origin) using biotin-labeled histone H4-20 peptide as substrate incubated for 8 mins in presence of [3H]-SAM cofactor by scintillation proximity assay; type: protein-complex assay
Procedure, shortened: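 Part of a methyltransferase selectivity panel. Test compound was serially diluted into a mixture of enzyme, [3H]-SAM cofactor and substrate. Methylated substrate was quantified by scintillation proximity assay. Reactions were held at initial-rate conditions with substrate turnover under 10%, and substrate concentrations were near Km.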

[3] = target: T1, Histone-arginine methyltransferase CARM1 (Homo sapiens) (UniProt Q86X55); experiment: Inhibition of recombinant GST-tagged CARM1 (unknown origin) expressed in Escherichia coli assessed as residual activity at 10 uM using histone H3.3 peptide as substrate incubated for 120 mins in presence of [3H]-SAM cofactor by radioactive filter plate assay relative to control
T1 sequence (whole entry): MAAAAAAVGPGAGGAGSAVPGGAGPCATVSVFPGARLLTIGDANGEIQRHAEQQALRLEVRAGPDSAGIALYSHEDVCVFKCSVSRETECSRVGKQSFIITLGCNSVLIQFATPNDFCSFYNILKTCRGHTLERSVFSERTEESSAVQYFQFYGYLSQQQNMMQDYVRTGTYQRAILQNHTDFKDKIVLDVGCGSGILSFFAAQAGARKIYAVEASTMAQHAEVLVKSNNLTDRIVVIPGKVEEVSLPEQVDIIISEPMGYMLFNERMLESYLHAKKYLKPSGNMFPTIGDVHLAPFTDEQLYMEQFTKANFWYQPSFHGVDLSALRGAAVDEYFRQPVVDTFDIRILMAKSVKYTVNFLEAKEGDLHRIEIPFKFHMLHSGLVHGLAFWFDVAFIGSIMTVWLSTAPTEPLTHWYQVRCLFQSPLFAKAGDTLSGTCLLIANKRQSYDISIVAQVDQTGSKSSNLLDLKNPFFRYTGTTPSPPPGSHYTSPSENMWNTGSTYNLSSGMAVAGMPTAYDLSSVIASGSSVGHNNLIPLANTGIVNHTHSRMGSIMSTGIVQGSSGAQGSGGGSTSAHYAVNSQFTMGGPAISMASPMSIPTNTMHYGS

[4] = test system: CMK; experiment: Antiproliferative activity against human CMK cells assessed as inhibition of cell growth measured after 72 hrs by CellTiter-Glo assay; type: functional, cell-based; procedure, shortened: as §1
[5] = target: T2, Histone-lysine N-methyltransferase EHMT2 (Homo sapiens) (UniProt Q96KQ7); experiment: Inhibition of recombinant His-tagged human G9a expressed in Escherichia coli BL21 (DE3) assessed as residual activity at 10 uM using biotin-labeled histone H3-20 peptide as substrate incubated for 30 mins in presence of [3H]-SAM cofactor by scintillation proximity assay relative to control
T2 sequence (whole entry): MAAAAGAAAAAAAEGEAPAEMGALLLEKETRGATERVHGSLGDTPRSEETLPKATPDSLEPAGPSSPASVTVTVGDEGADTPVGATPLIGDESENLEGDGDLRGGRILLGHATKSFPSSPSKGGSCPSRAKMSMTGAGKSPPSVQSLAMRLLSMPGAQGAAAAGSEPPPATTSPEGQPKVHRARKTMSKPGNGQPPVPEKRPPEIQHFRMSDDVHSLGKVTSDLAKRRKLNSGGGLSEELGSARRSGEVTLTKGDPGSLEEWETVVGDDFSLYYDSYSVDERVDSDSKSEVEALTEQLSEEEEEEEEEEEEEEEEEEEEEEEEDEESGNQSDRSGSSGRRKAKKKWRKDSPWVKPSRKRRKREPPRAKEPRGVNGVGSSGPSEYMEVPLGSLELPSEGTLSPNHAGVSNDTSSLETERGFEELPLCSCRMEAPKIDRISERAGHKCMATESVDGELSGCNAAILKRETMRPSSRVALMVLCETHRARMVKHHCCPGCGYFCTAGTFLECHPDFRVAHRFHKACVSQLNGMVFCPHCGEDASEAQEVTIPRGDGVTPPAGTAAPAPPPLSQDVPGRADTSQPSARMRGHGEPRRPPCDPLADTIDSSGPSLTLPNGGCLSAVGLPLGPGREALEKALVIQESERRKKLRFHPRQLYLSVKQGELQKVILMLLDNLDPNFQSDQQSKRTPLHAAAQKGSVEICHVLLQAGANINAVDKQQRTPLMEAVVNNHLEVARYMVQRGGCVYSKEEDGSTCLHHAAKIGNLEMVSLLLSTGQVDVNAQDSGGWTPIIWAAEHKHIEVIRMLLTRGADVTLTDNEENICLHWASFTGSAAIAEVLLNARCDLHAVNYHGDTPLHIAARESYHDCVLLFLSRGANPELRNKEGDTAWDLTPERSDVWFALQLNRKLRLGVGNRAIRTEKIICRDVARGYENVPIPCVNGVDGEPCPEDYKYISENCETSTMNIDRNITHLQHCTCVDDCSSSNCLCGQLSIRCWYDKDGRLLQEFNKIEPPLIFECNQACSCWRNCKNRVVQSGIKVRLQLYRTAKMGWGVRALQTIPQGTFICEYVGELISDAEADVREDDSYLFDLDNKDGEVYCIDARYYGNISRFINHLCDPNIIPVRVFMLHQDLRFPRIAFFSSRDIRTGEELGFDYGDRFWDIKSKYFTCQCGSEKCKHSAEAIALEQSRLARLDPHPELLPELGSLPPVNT
Procedure, shortened: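 Single-point profiling used 10 μM inhibitor added to the enzyme, [3H]-SAM and substrate mixture. Methylated substrate was quantified by scintillation proximity assay. Reactions were held at initial rate, with yield under 10% and substrate near Km. Enzyme, [3H]-SAM and substrate final levels are given in the supplement.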

[6] = target: Protein arginine N-methyltransferase 1 (Homo sapiens, UniProt Q99873); experiment: Inhibition of PRMT1 in human MEG-01 cells assessed as reduction in RBM15 methylation level measured after 24 hrs by immunoblotting analysis; type: cell-based
Procedure, shortened: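 MEG01 cells were cultured for 24 h with the inhibitor (100 nM, 200 nM) or with DMSO control. Cell extracts were resolved by SDS-PAGE and immunoblotted with anti-methyl-RBM15 antibody and the pan-asymmetric methylation antibody α-Asym24. Equal loading was checked by Ponceau S staining.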

[7] = test system: MEG-01; experiment: Antiproliferative activity against human MEG-01 cells assessed as inhibition of cell growth measured after 72 hrs by CellTiter-Glo assay; type: functional, cell-based; conditions: MEG-01, 72 h; procedure, shortened: as §1
[8] = target: T3, Histone-arginine methyltransferase CARM1 (Homo sapiens, UniProt Q86X55); experiment: Inhibition of recombinant GST-tagged CARM1 (unknown origin) expressed in Escherichia coli using […] incubated for 120 mins in presence of [3H]-SAM cofactor by radioactive filter plate assay
T3 sequence (Q86X55 whole entry): T1 sequence (whole entry)

Sequence of PRMT5/MEP50 complex (O14744 whole entry): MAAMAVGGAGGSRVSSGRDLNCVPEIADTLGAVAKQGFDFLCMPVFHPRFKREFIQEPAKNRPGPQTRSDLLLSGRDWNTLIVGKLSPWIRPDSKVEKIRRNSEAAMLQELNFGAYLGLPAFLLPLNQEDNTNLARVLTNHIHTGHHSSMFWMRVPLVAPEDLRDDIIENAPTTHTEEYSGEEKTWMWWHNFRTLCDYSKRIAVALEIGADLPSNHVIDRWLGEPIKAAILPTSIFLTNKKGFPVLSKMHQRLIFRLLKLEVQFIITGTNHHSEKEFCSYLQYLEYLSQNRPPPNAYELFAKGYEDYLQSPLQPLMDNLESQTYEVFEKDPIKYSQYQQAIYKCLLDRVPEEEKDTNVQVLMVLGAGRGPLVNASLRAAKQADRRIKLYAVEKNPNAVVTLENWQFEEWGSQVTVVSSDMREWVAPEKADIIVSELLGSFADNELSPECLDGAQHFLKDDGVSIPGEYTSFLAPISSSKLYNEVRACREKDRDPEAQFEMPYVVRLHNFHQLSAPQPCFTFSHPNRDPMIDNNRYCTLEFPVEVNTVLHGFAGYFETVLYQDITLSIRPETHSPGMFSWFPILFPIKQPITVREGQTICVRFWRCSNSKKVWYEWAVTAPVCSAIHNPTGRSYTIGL
Sequence of PRMT5/MEP50 complex (Q9BQA1 whole entry, further chain): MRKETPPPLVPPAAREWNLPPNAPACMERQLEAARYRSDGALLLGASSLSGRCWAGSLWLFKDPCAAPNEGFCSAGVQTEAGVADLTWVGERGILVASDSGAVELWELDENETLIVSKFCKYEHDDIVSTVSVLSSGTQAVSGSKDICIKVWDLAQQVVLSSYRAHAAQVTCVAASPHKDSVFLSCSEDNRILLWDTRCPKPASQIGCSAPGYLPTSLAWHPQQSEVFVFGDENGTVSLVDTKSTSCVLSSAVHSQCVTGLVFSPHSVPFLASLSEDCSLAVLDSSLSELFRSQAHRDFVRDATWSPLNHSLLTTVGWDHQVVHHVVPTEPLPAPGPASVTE
Sequence of Protein arginine N-methyltransferase 1 (Q99873 whole entry, looked up): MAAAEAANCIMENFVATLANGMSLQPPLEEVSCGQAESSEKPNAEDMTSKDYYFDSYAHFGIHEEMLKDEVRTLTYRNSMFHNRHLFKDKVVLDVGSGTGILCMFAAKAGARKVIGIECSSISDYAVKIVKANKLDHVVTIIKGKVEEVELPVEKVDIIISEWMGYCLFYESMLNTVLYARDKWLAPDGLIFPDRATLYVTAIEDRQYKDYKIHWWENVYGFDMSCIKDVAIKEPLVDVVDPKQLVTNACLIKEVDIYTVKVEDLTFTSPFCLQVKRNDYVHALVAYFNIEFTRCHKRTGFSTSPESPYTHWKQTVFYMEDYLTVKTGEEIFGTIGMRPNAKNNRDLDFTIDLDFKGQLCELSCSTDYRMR

In the case of `N=C(N)c1ccc(Nc2ccc(-c3cc4ccc(C(=N)N)cc4[nH]3)cc2)cc1`, the IC50 [1] is reported as 1.08 µM, the IC50 [2] is reported as 6.8 µM and the Activity [3] is reported as 50.7%. The IC50 [4] was 1.31 µM, the Activity [5] was 10.5% and the inhibition [6] was “Dose-dependent effect”. The IC50 [7] was 1.03 µM and the IC50 [8] was 27.6 µM.
